Source: ChEMBL document CHEMBL4680069, “Itaconate is a covalent inhibitor of the Mycobacterium tuberculosis isocitrate lyase” (RSC Med Chem, 2021)
Active and inactive are the calls of the source. The calls are words filed in the database; no cut-off is given here.

Key:
[1] = Covalent inhibition of wild type N-terminal polyhis-tagged TEV protease cleavage site fused Mycobacterium tuberculosis ICL1 expressed in Escherichia coli BL21 (DE3) using DL-isocitrate as substrate measured after 1 hr by UV-Vis spectrophotometric analysis
Outline: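 Recombinant ICL1 at 20 nM with 1 mM DL-isocitrate and 1 mM MgCl2 in 50 mM Tris pH 7.5. Includes 10 mM phenylhydrazine-HCl to trap product. Inhibitor tested at varying concentrations to give IC50. Four separate measurements; errors are standard deviations.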

[2] = system: Mycobacterium tuberculosis; assay: Binding affinity to wild type N-terminal polyhis-tagged TEV protease cleavage site fused Mycobacterium tuberculosis ICL1 expressed in Escherichia coli BL21 (DE3) assessed as compound-protein covalent adduct formation by measuring molecular mass at 1 mM after 12 hrs in presence of MgCl2 by LC-MS analysis
[3] = system: Mycobacterium tuberculosis; assay: Binding affinity to wild type N-terminal polyhis-tagged TEV protease cleavage site fused Mycobacterium tuberculosis ICL1 (Ala170-Lys197) expressed in Escherichia coli BL21 (DE3) assessed as covalent adduct formation at 1 mM incubated overnight in presence of Mg2+ followed by trypsin protease digestion by tandem mass spectrometry analysis; details: time 12.0 hrs
[4] = system: Mycobacterium tuberculosis; assay: Binding affinity to recombinant Mycobacterium tuberculosis CDC1551 ICL2 (Cys215-Arg233) expressed in Escherichia coli BL21 (DE3) LOBSTR assessed as covalent adduct formation at 1 mM incubated overnight in presence of Mg2+ followed by trypsin protease digestion by tandem mass spectrometry analysis; details: time 12.0 hrs
[5] = system: Mycobacterium tuberculosis; assay: Binding affinity to wild type N-terminal polyhis-tagged TEV protease cleavage site fused Mycobacterium tuberculosis ICL1 expressed in Escherichia coli BL21 (DE3) assessed as compound-protein covalent adduct formation at 1 mM in absence of Mg2+ by LC-MS analysis
[6] = Binding affinity to wild type N-terminal polyhis-tagged TEV protease cleavage site fused Mycobacterium tuberculosis ICL1 expressed in Escherichia coli BL21 (DE3) in presence of MgCl2 by NMR binding analysis
[7] = Binding affinity to wild type N-terminal polyhis-tagged TEV protease cleavage site fused Mycobacterium tuberculosis ICL1 expressed in Escherichia coli BL21 (DE3) in absence of Mg2+ by NMR binding analysis
[8] = system: Mycobacterium tuberculosis; assay: (§1) Binding affinity to wild type N-terminal polyhis-tagged TEV protease cleavage site fused Mycobacterium tuberculosis ICL1 expressed in Escherichia coli BL21 (DE3) assessed as covalent adduct formation at 1 mM measured after 75 mins in presence of Mg2+ by LC-MS/MS analysis relative to control
[9] = system: Mycobacterium tuberculosis; assay: Binding affinity to wild type N-terminal polyhis-tagged TEV protease cleavage site fused Mycobacterium tuberculosis ICL1 expressed in Escherichia coli BL21 (DE3) assessed as covalent adduct formation at 1 mM measured after 5 hrs in presence of Mg2+ by LC-MS/MS analysis relative to control
[10] = system: Mycobacterium tuberculosis; assay: as §1, with “1 min” for “75 mins”, “Mg2+ and glyoxylate” for “Mg2+”
[11] = Binding affinity to wild type N-terminal polyhis-tagged TEV protease cleavage site fused Mycobacterium tuberculosis ICL1 expressed in Escherichia coli BL21 (DE3) in presence of Mg2+ and glyoxylate by NMR binding analysis
[12] = Binding affinity to wild type N-terminal polyhis-tagged TEV protease cleavage site fused Mycobacterium tuberculosis ICL1 expressed in Escherichia coli BL21 (DE3) in presence of glyoxylate by NMR binding analysis
[13] = system: Mycobacterium tuberculosis; assay: Binding affinity to wild type N-terminal polyhis-tagged TEV protease cleavage site fused Mycobacterium tuberculosis ICL1 expressed in Escherichia coli BL21 (DE3) assessed as covalent adduct formation in presence of glyoxylate by NMR binding analysis

## O=C(O)C/C(=C\c1ccccc1)C(=O)O
[1]
  IC50: 2600 µM

## O=C(O)/C=C(/CC(=O)O)C(=O)O
[1]
  IC50: 5200 µM

## C=C(CC(=O)OC)C(=O)OC
[1]
  IC50: > 10000 µM

## C/C=C(\CC(=O)OC)C(=O)OC
[1]
  IC50: > 10000 µM

## C/C=C(\CC(=O)O)C(=O)O
[1]
  IC50: 3100 µM

## O=C(O)/C=C(\CC(=O)O)C(=O)O [ACONITIC ACID]
[1]
  IC50: 5020 µM

## C=C(CC(=O)O)C(=O)O [ITACONATE]
[2]
  Activity: Active
[3]
  Activity: Active
[4]
  Activity: Active
[5]
  Activity: inactive
[6]
  Kd: 112 µM
[7]
  Kd: > 500 µM
[8]
  Activity: 50%
[9]
  Activity: 100%
[10]
  Activity: 100%
[11]
  Kd: 123 µM
[12]
  Kd: > 500 µM
[13]
  Activity: inactive
[1]
  IC50: 420 µM
